Values after ≈ are worked out from the molar mass of the structure shown.
Key:
[1] = Oral bioavailability in Sprague-Dawley rat at 3 mg/kg; format: ADME, organism-based; conditions: in vivo
[2] = Efflux ratio of apparent permeability across basolateral to apical over apical to basolateral side in human Caco2 cells at 10 uM after 1 hr by LC-MS method; conditions: Caco-2
[3] = Intrinsic clearance in human liver microsomes at 1 uM after 5 to 40 mins by LC-MS/MS method; format: ADME; conditions: read-out: CLH
[4] = Volume of distribution at steady state in Sprague-Dawley rat at 1 mg/kg, iv or 3 mg/kg, po; format: ADME, organism-based; conditions: in vivo, read-out: Vdss
Dipeptidyl peptidase 1 [5] = target: T1, Dipeptidyl peptidase 1 (Homo sapiens, UniProt P53634); assay: Inhibition of human recombinant DPP1 using Gly-Arg-AMC as substrate preincubated for 30 mins followed by substrate addition by fluorometric assay
Summary of the method: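 Isolated human recombinant DPP1 was run in a fluorometric assay in piperazine-based buffer. Compound was pre-incubated with enzyme for 30 min at rt, then Gly-Arg-AMC dipeptide substrate was added. Data were curve-fitted to give pIC50, as the mean of at least two experiments.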

[6] = Apparent permeability across basolateral to apical side in human Caco2 cells at 10 uM after 1 hr by LC-MS method; conditions: Caco-2
physchem [7] = conditions: octanol/water, pH 7.4
[8] = Intrinsic clearance in dog hepatocytes assessed per 10^6 cells at 1 uM after 10 to 90 mins by LC-MS/MS method; format: ADME, cell-based, Canis lupus familiaris, Hepatocyte
[9] = Intrinsic clearance in rat hepatocytes assessed per 10^6 cells at 1 uM after 10 to 90 mins by LC-MS/MS method; format: ADME, cell-based, Hepatocyte
[10] = target: Voltage-gated inwardly rectifying potassium channel KCNH2 (Homo sapiens, UniProt Q12809)
physchem [11] = conditions: pH 7.4
[12] = Half life in Sprague-Dawley rat at 1 mg/kg, iv or 3 mg/kg, po; format: ADME, organism-based; conditions: in vivo
[13] = Apparent permeability across apical to basolateral side in human Caco2 cells at 10 uM after 1 hr by LC-MS method; conditions: Caco-2
[14] = Protein binding in human plasma at 10 uM after 6 hrs by LC-MS/MS method; format: ADME, cell-free; conditions: read-out: PPB (converted)
[15] = Protein binding in dog plasma at 10 uM after 6 hrs by LC-MS/MS method; format: ADME, cell-free, Canis lupus familiaris; conditions: read-out: PPB (converted)
[16] = Clearance in Sprague-Dawley rat at 1 mg/kg, iv or 3 mg/kg, po; format: ADME, organism-based; conditions: in vivo
Dipeptidyl peptidase 1 [17] = target: T1, Dipeptidyl peptidase 1; assay: Inhibition of DPP1 in human U937 cells using Gly-Phe-AFC as substrate preincubated for 60 mins followed by substrate addition by fluorescence assay; format: cell-based, U-937
[18] = Intrinsic clearance in human hepatocytes assessed per 10^6 cells at 1 uM after 10 to 90 mins by LC-MS/MS method; format: ADME, cell-based, Hepatocyte
[19] = Protein binding in rat plasma at 10 uM after 6 hrs by LC-MS/MS method; format: ADME, cell-free; conditions: read-out: PPB (converted)
[20] = Propionaldehyde reactivity assessed as half life of the compound at pH 7.4 by LC-UV method; format: physicochemical
[21] = Oral bioavailability in Beagle dog at 2 mg/kg; format: ADME, organism-based, Canis lupus familiaris; conditions: in vivo
[22] = Clearance in Beagle dog at 1 mg/kg, iv and 2 mg/kg, po; format: ADME, organism-based, Canis lupus familiaris; conditions: in vivo
[23] = Volume of distribution at steady state in Beagle dog at 1 mg/kg, iv and 2 mg/kg, po; format: ADME, organism-based, Canis lupus familiaris; conditions: in vivo, read-out: Vdss
[24] = Half life in Beagle dog at 1 mg/kg, iv and 2 mg/kg, po; format: ADME, organism-based, Canis lupus familiaris; conditions: in vivo
[25] = Half life in Han Wistar rat at 1 mg/kg, iv and 3 mg/kg, po; format: ADME, organism-based; conditions: in vivo
Summary of the method: (§1)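 Han Wistar rat PK with 1 mg/kg iv and 3 mg/kg po doses, both in pH3 buffer. Clearance is given in ml/min/kg, Vss in L/kg and t1/2 in h.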

[26] = Volume of distribution at steady state in Han Wistar rat at 1 mg/kg, iv and 3 mg/kg, po; format: ADME, organism-based; conditions: in vivo, read-out: Vdss; summary of the method: as §1
[27] = Oral bioavailability in Han Wistar rat at 3 mg/kg; format: ADME, organism-based; conditions: in vivo; summary of the method: as §1
[28] = Clearance in Han Wistar rat at 1 mg/kg, iv and 3 mg/kg, po; format: ADME, organism-based; conditions: in vivo; summary of the method: as §1

Chain of Voltage-gated inwardly rectifying potassium channel KCNH2 (Q12809 whole entry): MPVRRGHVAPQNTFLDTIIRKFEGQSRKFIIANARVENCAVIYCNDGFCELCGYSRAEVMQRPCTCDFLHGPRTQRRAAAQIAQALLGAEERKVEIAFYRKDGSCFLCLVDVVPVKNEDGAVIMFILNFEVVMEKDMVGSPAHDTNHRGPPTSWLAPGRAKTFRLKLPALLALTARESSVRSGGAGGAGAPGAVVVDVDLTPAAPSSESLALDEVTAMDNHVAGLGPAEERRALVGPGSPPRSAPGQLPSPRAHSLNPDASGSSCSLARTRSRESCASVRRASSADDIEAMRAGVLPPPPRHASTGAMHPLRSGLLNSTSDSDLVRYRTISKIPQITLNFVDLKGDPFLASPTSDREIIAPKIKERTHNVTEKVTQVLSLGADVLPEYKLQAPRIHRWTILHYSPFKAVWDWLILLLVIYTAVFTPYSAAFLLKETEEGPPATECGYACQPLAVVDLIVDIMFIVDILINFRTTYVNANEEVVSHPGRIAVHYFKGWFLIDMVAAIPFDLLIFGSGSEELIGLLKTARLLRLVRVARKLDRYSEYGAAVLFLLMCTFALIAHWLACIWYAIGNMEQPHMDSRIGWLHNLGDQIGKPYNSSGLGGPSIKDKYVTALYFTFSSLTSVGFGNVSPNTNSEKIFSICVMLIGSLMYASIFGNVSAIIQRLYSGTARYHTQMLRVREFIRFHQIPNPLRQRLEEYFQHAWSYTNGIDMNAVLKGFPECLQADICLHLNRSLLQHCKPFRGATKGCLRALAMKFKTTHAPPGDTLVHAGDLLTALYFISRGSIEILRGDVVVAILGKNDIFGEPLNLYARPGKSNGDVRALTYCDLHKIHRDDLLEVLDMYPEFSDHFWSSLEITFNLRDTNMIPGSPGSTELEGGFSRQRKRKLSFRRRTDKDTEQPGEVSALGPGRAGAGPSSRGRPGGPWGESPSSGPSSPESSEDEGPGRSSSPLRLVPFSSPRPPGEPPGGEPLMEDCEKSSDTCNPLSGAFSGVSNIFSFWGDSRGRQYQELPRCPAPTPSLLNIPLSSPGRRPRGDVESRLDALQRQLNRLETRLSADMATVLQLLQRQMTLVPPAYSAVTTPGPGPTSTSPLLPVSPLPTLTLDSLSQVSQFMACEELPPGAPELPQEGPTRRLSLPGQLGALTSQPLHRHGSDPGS
T1 sequence (P53634 25-134 limits assumed): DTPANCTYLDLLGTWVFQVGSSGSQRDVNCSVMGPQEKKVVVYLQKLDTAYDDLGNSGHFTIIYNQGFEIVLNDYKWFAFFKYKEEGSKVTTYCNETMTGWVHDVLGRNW
T1 sequence (P53634 231-394 limits assumed): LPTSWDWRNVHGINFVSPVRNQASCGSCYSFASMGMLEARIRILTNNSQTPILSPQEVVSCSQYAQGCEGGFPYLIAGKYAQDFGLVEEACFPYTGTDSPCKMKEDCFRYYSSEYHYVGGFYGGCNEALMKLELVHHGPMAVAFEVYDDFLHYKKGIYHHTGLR
T1 sequence (P53634 395-463 limits assumed): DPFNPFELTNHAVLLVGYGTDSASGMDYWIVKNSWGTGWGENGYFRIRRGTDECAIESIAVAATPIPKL

Cc1cc(-c2ccc(C[C@@H](C#N)NC(=O)[C@@H]3CNCCCO3)cc2)cc2c1oc(=O)n2C
bioavailability [1]: 24%
efflux ratio at 1 h, 10 µM [2]: 5.9
microsomal CLint at 1 µM [3]: < 14 µL/min/mg
Vd [4]: 0.5 L/kg
IC50 (Dipeptidyl peptidase 1 [5]): 0.01 µM
Papp B→A at 1 h, 10 µM [6]: 760 nm/s
logD at 10 µM (physchem [7]): 1.5
CLH [8]: < 3.5 µL/min/10^6 cells
CLH [9]: < 3.5 µL/min/10^6 cells
IC50 [10]: > 33 µM
solubility kinetic at 2 h (physchem [11]; phosphate buffered saline): 175 µM (≈ 76 µg/mL)
half-life [12]: 8 h
Papp A→B at 1 h, 10 µM [13]: 130 nm/s
fraction unbound at 6 h, 10 µM [14]: 0.08
fraction unbound at 6 h, 10 µM [15]: 0.13
clearance [16]: 0.06 L/h/kg
IC50 (Dipeptidyl peptidase 1 [17]): 0.00794 µM
intrinsic clearance (CLint) [18]: < 3.5 µL/min/10^6 cells
fraction unbound at 6 h, 10 µM [19]: 0.03
half-life [20]: > 50 h

N#Cc1ccc(-c2ccc(C[C@@H](C#N)NC(=O)C3CCCCNC3)cc2)cc1 (mixture of isomers)
IC50 (Dipeptidyl peptidase 1 [5]): 1.26 µM
IC50 (Dipeptidyl peptidase 1 [17]): 0.501 µM
half-life [20]: > 50 h

N#Cc1ccc(-c2ccc(C[C@@H](C#N)NC(=O)[C@@H]3CCCC[C@H]3N)cc2)cc1
IC50 (Dipeptidyl peptidase 1 [5]): 0.316 µM
IC50 (Dipeptidyl peptidase 1 [17]): 0.158 µM
half-life [20]: > 50 h

N#Cc1ccc(-c2ccc(C[C@@H](C#N)NC(=O)[C@@H]3CCC[C@@H]3N)cc2)cc1
IC50 (Dipeptidyl peptidase 1 [5]): 1 µM
IC50 (Dipeptidyl peptidase 1 [17]): 1.26 µM
half-life [20]: > 50 h

CN1C(=O)Cc2ccc(-c3ccc(C[C@@H](C#N)NC(=O)C4(N)CCOCC4)cc3)cc21
IC50 (Dipeptidyl peptidase 1 [17]): 0.00158 µM

CN1C(=O)C(F)(F)c2ccc(-c3ccc(C[C@@H](C#N)NC(=O)[C@@H]4CNCCCO4)cc3)cc21
IC50 (Dipeptidyl peptidase 1 [5]): 0.0158 µM
logD at 10 µM (physchem [7]): 1.4
IC50 (Dipeptidyl peptidase 1 [17]): 0.0158 µM

N#Cc1ccc(-c2ccc(C[C@@H](C#N)NC(=O)C3CNCCCO3)cc2)cc1 (mixture of isomers)
IC50 (Dipeptidyl peptidase 1 [5]): 0.0631 µM
logD at 10 µM (physchem [7]): 1.1
half-life [20]: > 50 h

N#C[C@H](Cc1ccc(-c2ccc3oc(=O)n(CC(F)F)c3c2)cc1)NC(=O)[C@@H]1CNCCCO1
bioavailability [1]: 29%
microsomal CLint at 1 µM [3]: < 14 µL/min/mg
Vd [4]: 2 L/kg
IC50 (Dipeptidyl peptidase 1 [5]): 0.00631 µM
Papp B→A at 1 h, 10 µM [6]: 800 nm/s
logD at 10 µM (physchem [7]): 1
CLH [9]: < 3.5 µL/min/10^6 cells
solubility kinetic at 2 h (physchem [11]; buffer): 190 µM (≈ 89.4 µg/mL)
half-life [12]: 7 h
Papp A→B at 1 h, 10 µM [13]: 80 nm/s
fraction unbound at 6 h, 10 µM [14]: 0.07
fraction unbound at 6 h, 10 µM [15]: 0.15
clearance [16]: 0.24 L/h/kg
IC50 (Dipeptidyl peptidase 1 [17]): 0.00631 µM
intrinsic clearance (CLint) [18]: 5 µL/min/10^6 cells
fraction unbound at 6 h, 10 µM [19]: 0.06
half-life [20]: > 50 h

Cn1c(=O)sc2ccc(-c3ccc(C[C@@H](C#N)NC(=O)[C@@H]4CNCCCO4)cc3)cc21
bioavailability [1]: 26%
efflux ratio at 1 h, 10 µM [2]: 4.7
microsomal CLint at 1 µM [3]: < 15 µL/min/mg
Vd [4]: 2 L/kg
IC50 (Dipeptidyl peptidase 1 [5]): 0.00251 µM
Papp B→A at 1 h, 10 µM [6]: 510 nm/s
logD at 10 µM (physchem [7]): 1.5
CLH [8]: < 3.5 µL/min/10^6 cells
CLH [9]: < 3.5 µL/min/10^6 cells
IC50 [10]: 23 µM
solubility kinetic at 2 h (physchem [11]; buffer): 170 µM (≈ 74.2 µg/mL)
half-life [12]: 8 h
Papp A→B at 1 h, 10 µM [13]: 110 nm/s
fraction unbound at 6 h, 10 µM [14]: 0.07
clearance [16]: 0.18 L/h/kg
IC50 (Dipeptidyl peptidase 1 [17]): 0.00316 µM
intrinsic clearance (CLint) [18]: < 3.5 µL/min/10^6 cells
fraction unbound at 6 h, 10 µM [19]: 0.05
half-life [20]: > 50 h

Cn1c(=O)cnc2ccc(-c3ccc(C[C@@H](C#N)NC(=O)[C@@H]4CNCCCO4)cc3)cc21
IC50 (Dipeptidyl peptidase 1 [5]): 0.0251 µM
logD at 10 µM (physchem [7]): 0.6

N#Cc1ccc(-c2ccc(C[C@@H](C#N)NC(=O)C3(N)CCOCC3)cc2)cc1
half-life [20]: < 1 h

CCn1c(=O)oc2ccc(-c3ccc(C[C@@H](C#N)NC(=O)[C@@H]4CNCCCO4)cc3)cc21
bioavailability [1]: 36%
bioavailability [21]: 85%
clearance [22]: 0.36 L/h/kg
Vd [23]: 9 L/kg
microsomal CLint at 1 µM [3]: < 14 µL/min/mg
Vd [4]: 2 L/kg
CLH [8]: < 3.5 µL/min/10^6 cells
CLH [9]: < 3.5 µL/min/10^6 cells
half-life [24]: 16 h
half-life [12]: 8 h
fraction unbound at 6 h, 10 µM [14]: 0.06
fraction unbound at 6 h, 10 µM [15]: 0.14
clearance [16]: 0.24 L/h/kg
intrinsic clearance (CLint) [18]: < 3.5 µL/min/10^6 cells
fraction unbound at 6 h, 10 µM [19]: 0.08
half-life [20]: > 50 h

N#Cc1ccc(-c2ccc(C[C@@H](C#N)NC(=O)[C@@H]3CNCCCO3)cc2)cc1
bioavailability [21]: 71%
efflux ratio at 1 h, 10 µM [2]: 2.4
clearance [22]: 0.246 L/h/kg
half-life [25]: 6.2 h
Vd [26]: 2 L/kg
Vd [23]: 3.9 L/kg
bioavailability [27]: 25%
microsomal CLint at 1 µM [3]: 9.5 µL/min/mg
clearance [28]: 0.228 L/h/kg
IC50 (Dipeptidyl peptidase 1 [5]): 0.0398 µM
Papp B→A at 1 h, 10 µM [6]: 450 nm/s
logD at 10 µM (physchem [7]): 1.1
CLH [8]: < 4 µL/min/10^6 cells
CLH [9]: < 3.5 µL/min/10^6 cells
half-life [24]: 10.7 h
IC50 [10]: 17 µM
solubility kinetic at 2 h (physchem [11]; phosphate buffered saline): 170 µM (≈ 63.7 µg/mL)
Papp A→B at 1 h, 10 µM [13]: 190 nm/s
fraction unbound at 6 h, 10 µM [14]: 0.09
fraction unbound at 6 h, 10 µM [15]: 0.25
IC50 (Dipeptidyl peptidase 1 [17]): 0.0316 µM
intrinsic clearance (CLint) [18]: < 3.5 µL/min/10^6 cells
fraction unbound at 6 h, 10 µM [19]: 0.24
half-life [20]: > 50 h

N#Cc1ccc(-c2ccc(C[C@@H](C#N)NC(=O)[C@@H]3CCCNC3)cc2)cc1
IC50 (Dipeptidyl peptidase 1 [5]): > 10 µM
logD at 10 µM (physchem [7]): 0.6

N#Cc1ccc(-c2ccc(C[C@@H](C#N)NC(=O)[C@H]3CCCNC3)cc2)cc1
IC50 (Dipeptidyl peptidase 1 [5]): > 10 µM
logD at 10 µM (physchem [7]): 0.2

— ChEMBL document CHEMBL3856275, “Discovery of Second Generation Reversible Covalent DPP1 Inhibitors Leading to an Oxazepane Amidoacetonitrile Based Clinical Candidate (AZD7986)” (J Med Chem, 2016)
